Reference: ChEMBL document CHEMBL1131510, “An endogenous sleep-inducing compound is a novel competitive inhibitor of fatty acid amide hydrolase” (Bioorg Med Chem Lett, 1998)

Assays:
[1] = target: T1, Fatty-acid amide hydrolase 1 (Homo sapiens, UniProt O00519); experiment: Compound was tested for inhibitory potency against Fatty-acid amide hydrolase (FAAH) at pH 9.0
T1 sequence (O00519 whole entry): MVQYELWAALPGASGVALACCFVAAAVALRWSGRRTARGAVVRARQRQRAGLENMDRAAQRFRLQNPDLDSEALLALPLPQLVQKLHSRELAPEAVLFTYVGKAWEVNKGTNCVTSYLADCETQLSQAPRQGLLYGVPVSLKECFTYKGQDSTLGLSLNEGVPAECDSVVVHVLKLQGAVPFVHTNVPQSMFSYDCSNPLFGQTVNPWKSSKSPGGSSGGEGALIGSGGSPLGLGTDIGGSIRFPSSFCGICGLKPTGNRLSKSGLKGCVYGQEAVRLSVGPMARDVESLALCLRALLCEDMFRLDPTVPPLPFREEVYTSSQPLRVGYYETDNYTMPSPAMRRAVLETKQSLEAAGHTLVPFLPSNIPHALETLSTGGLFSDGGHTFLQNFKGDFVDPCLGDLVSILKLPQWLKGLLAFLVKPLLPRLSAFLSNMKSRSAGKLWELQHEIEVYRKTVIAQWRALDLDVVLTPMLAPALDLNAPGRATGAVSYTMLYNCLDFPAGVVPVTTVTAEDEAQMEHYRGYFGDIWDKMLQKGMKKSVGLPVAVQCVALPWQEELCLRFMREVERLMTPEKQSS
How it was run: (§1)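 Hydrolysis of ¹⁴C-oleamide to oleic acid was followed over 30 s to 15 min. Product was extracted, separated by TLC and quantified by scintillation counting.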

[2] = target: T1, Fatty-acid amide hydrolase 1; experiment: Inhibitory concentration against Fatty-acid amide hydrolase (FAAH) at pH 9.0; how it was run: as §1
[3] = target: T1, Fatty-acid amide hydrolase 1; experiment: Concentration required to inhibit Fatty-acid amide hydrolase (FAAH) at pH 7.0
How it was run: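 FAAH from solubilized liver plasma membrane extract, assayed at 20-22 °C at pH 7.0. Per the general assay footnote, the reaction buffer contained Tris, EDTA, glycerol and Triton X-100. Read-out was ¹⁴C-oleamide hydrolysis to oleic acid, followed by extraction, TLC separation and scintillation counting. Reaction time courses ran 10 min to 1 h. Only IC50 values are reported at this pH.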

[4] = Acid dissociation constant value for the compound was determined; assay type: ADME
[5] = target: T1, Fatty-acid amide hydrolase 1; experiment: Concentration required to inhibit fatty acid amide hydrolase (FAAH) at pH 7.0
How it was run: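 Performed at pH 7.0 with solubilized liver plasma membrane extract as the FAAH source. ¹⁴C-oleamide breakdown to oleic acid was measured by extraction, TLC separation and scintillation counting. Reaction progress was monitored from 10 min to 1 h, and only IC50 values were derived.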

Ki [1]	IC50 [2]	pKa [4]	IC50 [5]	Compound	IC50 [3]
550 nM	1500 nM			CCCCCCCOC(=O)CC(=O)CBr	2100 nM
	> 100000 nM			CCCCCC[C@@H](C)OC(=O)CC(=O)CCC	
	> 100000 nM	9		CCCCCCCCC(=O)CC(C)=O	
390 nM	1000 nM		5300 nM	CCCCCCCC/C=C\CCCCCCCC(=O)CBr	
	> 100000 nM	10.5		CCCCCC[C@H](C)OC(=O)CC(C)=O	
1100 nM	2900 nM		700 nM	CCCCCC[C@@H](C)OC(=O)CC(=O)CCl	
	> 100000 nM			CCCCCC[C@@H](C)OC(=O)CC(=O)CC	
190 nM	600 nM		2500 nM	CCCCCCCC/C=C\CCCCOC(=O)CC(=O)CBr	
	> 100000 nM			CCCCCC[C@@H](C)OC(=O)CC(O)CBr (stereo partly drawn)	

Compound	Ki [1]	IC50 [2]	pKa [4]	IC50 [5]	IC50 [3]
CCCCCC[C@H](C)OC(=O)CC(=O)CBr	1100 nM	4000 nM			
CCCCCC[C@@H](C)OC(=O)CC(=O)CBr	800 nM	2600 nM	8.5		3100 nM
CCCCCCCC/C=C\CCCCCCCC(=O)C(F)(F)F	250 nM	600 nM		9900 nM	
